Measured values: ChEMBL document CHEMBL4689842, “EUbOPEN Chemogenomics Library wave 1” (2021)
“And” between values parts separate entries of the source, which are not always exact repeats. Identical values can stand only once.

Tested on: Fibroblast
Assay: Multiplex assay against human fibroblast
Type: toxicity, cell-based
Procedure, shortened: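 Live cells carried four stains from seeding: Hoechst33342, BioTracker Green Microtubule Cytoskeleton Dye, MitoTracker Red and Annexin V Alexa Fluor 680. They were imaged on a CQ1 microscope at 37°C and 5% CO2 after compound addition. Using CellPathfinder machine-learning gating, cells were split into Hoechst high-intensity objects or normal cells, normal cells into healthy, pyknosed or fragmented nuclei, and pyknosed cells into mitotic or apoptotic; tubulin, mitochondrial-mass and membrane-permeability phenotypes are per cents of healthy-nucleus cells.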

[1] = 12 h, 1 µM, compound concentration 1 uM, replicate 1
[2] = 12 h, 1 µM, compound concentration 1 uM, replicate 2
[3] = 12 h, 10 µM, compound concentration 10 uM, replicate 1
[4] = 12 h, 10 µM, compound concentration 10 uM, replicate 2
[5] = 24 h, 1 µM, compound concentration 1 uM, replicate 1
[6] = 24 h, 1 µM, compound concentration 1 uM, replicate 2
[7] = 24 h, 10 µM, compound concentration 10 uM, replicate 1
[8] = 24 h, 10 µM, compound concentration 10 uM, replicate 2
[9] = 48 h, 1 µM, compound concentration 1 uM, replicate 1
[10] = 48 h, 1 µM, compound concentration 1 uM, replicate 2
[11] = 48 h, 10 µM, compound concentration 10 uM, replicate 1
[12] = 48 h, 10 µM, compound concentration 10 uM, replicate 2

CC[C@@]1(O)C(=O)OCc2c1cc1n(c2=O)Cc2cc3ccccc3nc2-1 [CAMPTOTHECIN]
Population Apoptotic (%) [1]: 68% and 80% | Population Fragmented Nuclei (%) [1]: 42% and 41% and 43% | Population Healthy Nuclei (%) [1]: 49% and 43% and 37% | Population Membrane Permeable-Phenotype (%) [1]: 10% and 7% and 5% | Population Mitochondria Different-Phenotype (%) [1]: 3% and 9% and 7% | Population Mitotic Cells (%) [1]: 31% and 20% and 19% | Population Normal (%) [1]: 84% and 52% and 47% | Population Pyknosed Nuclei (%) [1]: 8% and 15% and 19% | Total Cell Count [1]: 256 and 440 and 382 | Population Fragmented Nuclei (%) [2]: 64% and 80% | Population Healthy Nuclei (%) [2]: 32% and 19% and 34% | Population Hoechst High Intensity Objects (%) [2]: 37% and 59% and 67% | Population Membrane Permeable-Phenotype (%) [2]: 15% and 16% and 6% | Population Mitochondria Different-Phenotype (%) [2]: 10% and 12% and 30% | Population Normal (%) [2]: 62% and 40% and 32% | Population Pyknosed Nuclei (%) [2]: 3% and 0% and 1% | Population Tubulin-Different-Phenotype (%) [2]: 21% and 28% and 24% | Population Apoptotic (%) [3]: 87% | Population Fragmented Nuclei (%) [3]: 34% | Population Healthy Nuclei (%) [3]: 43% | Population Hoechst High Intensity Objects (%) [3]: 27% | Population Membrane Permeable-Phenotype (%) [3]: 3% | Population Mitochondria Different-Phenotype (%) [3]: 11% | Population Mitotic Cells (%) [3]: 12% | Population Normal (%) [3]: 72% | Population Pyknosed Nuclei (%) [3]: 21% | Population Tubulin-Different-Phenotype (%) [3]: 9% | Total Cell Count [3]: 198 | Population Apoptotic (%) [4]: 50% | Population Fragmented Nuclei (%) [4]: 65% | Population Healthy Nuclei (%) [4]: 30% | Population Hoechst High Intensity Objects (%) [4]: 41% | Population Membrane Permeable-Phenotype (%) [4]: 7% | Population Mitochondria Different-Phenotype (%) [4]: 7% | Population Mitotic Cells (%) [4]: 50% | Population Normal (%) [4]: 58% | Population Pyknosed Nuclei (%) [4]: 4% | Population Tubulin-Different-Phenotype (%) [4]: 7% | Total Cell Count [4]: 74 | Population Apoptotic (%) [5]: 78% and 72% and 90% | Population Fragmented Nuclei (%) [5]: 39% and 40% and 34% | Population Healthy Nuclei (%) [5]: 48% and 43% and 55% | Population Membrane Permeable-Phenotype (%) [5]: 10% and 4% and 6% | Population Mitochondria Different-Phenotype (%) [5]: 7% and 15% and 8% | Population Mitotic Cells (%) [5]: 21% and 27% and 9% | Population Normal (%) [5]: 54% and 49% and 89% | Population Pyknosed Nuclei (%) [5]: 12% and 16% and 10% | Population Tubulin-Different-Phenotype (%) [5]: 16% and 11% and 12% | Total Cell Count [5]: 414 and 405 and 222 | Population Fragmented Nuclei (%) [6]: 57% and 80% and 66% | Population Healthy Nuclei (%) [6]: 40% and 18% and 32% | Population Hoechst High Intensity Objects (%) [6]: 44% and 56% and 68% | Population Membrane Permeable-Phenotype (%) [6]: 15% and 16% and 0% | Population Mitochondria Different-Phenotype (%) [6]: 25% and 16% and 28% | Population Normal (%) [6]: 55% and 43% and 31% | Population Pyknosed Nuclei (%) [6]: 2% and 1% | Population Tubulin-Different-Phenotype (%) [6]: 20% and 29% and 36% | Population Apoptotic (%) [7]: 85% | Population Fragmented Nuclei (%) [7]: 34% | Population Healthy Nuclei (%) [7]: 45% | Population Hoechst High Intensity Objects (%) [7]: 28% | Population Membrane Permeable-Phenotype (%) [7]: 6% | Population Mitochondria Different-Phenotype (%) [7]: 9% | Population Mitotic Cells (%) [7]: 14% | Population Normal (%) [7]: 71% | Population Pyknosed Nuclei (%) [7]: 19% | Population Tubulin-Different-Phenotype (%) [7]: 7% | Total Cell Count [7]: 201 | Population Apoptotic (%) [8]: 100% | Population Fragmented Nuclei (%) [8]: 65% | Population Healthy Nuclei (%) [8]: 31% | Population Hoechst High Intensity Objects (%) [8]: 42% | Population Membrane Permeable-Phenotype (%) [8]: 0% | Population Mitochondria Different-Phenotype (%) [8]: 0% | Population Mitotic Cells (%) [8]: 0% | Population Normal (%) [8]: 57% | Population Pyknosed Nuclei (%) [8]: 2% | Total Cell Count [8]: 77

CN1C(=O)[C@@H](NC(=O)c2cc3ccccc3[nH]2)N=C(c2ccccc2)c2ccccc21 [DEVAZEPIDE]
Population Apoptotic (%) [1]: 72% | Population Fragmented Nuclei (%) [1]: 21% | Population Healthy Nuclei (%) [1]: 36% | Population Hoechst High Intensity Objects (%) [1]: 13% | Population Membrane Permeable-Phenotype (%) [1]: 34% | Population Mitochondria Different-Phenotype (%) [1]: 3% | Population Mitotic Cells (%) [1]: 27% | Population Normal (%) [1]: 87% | Population Pyknosed Nuclei (%) [1]: 41% | Population Tubulin-Different-Phenotype (%) [1]: 56% | Total Cell Count [1]: 100 | Population Apoptotic (%) [2]: 33% | Population Fragmented Nuclei (%) [2]: 4% | Population Healthy Nuclei (%) [2]: 85% | Population Hoechst High Intensity Objects (%) [2]: 5% | Population Membrane Permeable-Phenotype (%) [2]: 9% | Population Mitochondria Different-Phenotype (%) [2]: 23% | Population Mitotic Cells (%) [2]: 66% | Population Normal (%) [2]: 94% | Population Pyknosed Nuclei (%) [2]: 9% | Population Tubulin-Different-Phenotype (%) [2]: 10% | Total Cell Count [2]: 68 | Population Apoptotic (%) [3]: 67% | Population Fragmented Nuclei (%) [3]: 18% | Population Healthy Nuclei (%) [3]: 48% | Population Hoechst High Intensity Objects (%) [3]: 16% | Population Membrane Permeable-Phenotype (%) [3]: 42% | Population Mitochondria Different-Phenotype (%) [3]: 15% | Population Mitotic Cells (%) [3]: 32% | Population Normal (%) [3]: 83% | Population Pyknosed Nuclei (%) [3]: 33% | Population Tubulin-Different-Phenotype (%) [3]: 68% | Total Cell Count [3]: 112 | Population Apoptotic (%) [4]: 33% | Population Fragmented Nuclei (%) [4]: 20% | Population Healthy Nuclei (%) [4]: 75% | Population Hoechst High Intensity Objects (%) [4]: 7% | Population Membrane Permeable-Phenotype (%) [4]: 37% | Population Mitochondria Different-Phenotype (%) [4]: 48% | Population Mitotic Cells (%) [4]: 66% | Population Normal (%) [4]: 92% | Population Pyknosed Nuclei (%) [4]: 5% | Population Tubulin-Different-Phenotype (%) [4]: 66% | Total Cell Count [4]: 65 | Population Apoptotic (%) [5]: 44% | Population Fragmented Nuclei (%) [5]: 25% | Population Healthy Nuclei (%) [5]: 46% | Population Hoechst High Intensity Objects (%) [5]: 13% | Population Membrane Permeable-Phenotype (%) [5]: 21% | Population Mitochondria Different-Phenotype (%) [5]: 14% | Population Mitotic Cells (%) [5]: 56% | Population Normal (%) [5]: 86% | Population Pyknosed Nuclei (%) [5]: 27% | Population Tubulin-Different-Phenotype (%) [5]: 73% | Total Cell Count [5]: 104 | Population Apoptotic (%) [6]: 37% | Population Fragmented Nuclei (%) [6]: 7% | Population Healthy Nuclei (%) [6]: 82% | Population Hoechst High Intensity Objects (%) [6]: 1% | Population Membrane Permeable-Phenotype (%) [6]: 3% | Population Mitochondria Different-Phenotype (%) [6]: 10% | Population Mitotic Cells (%) [6]: 62% | Population Normal (%) [6]: 98% | Population Pyknosed Nuclei (%) [6]: 10% | Population Tubulin-Different-Phenotype (%) [6]: 6% | Total Cell Count [6]: 79 | Population Apoptotic (%) [7]: 43% | Population Healthy Nuclei (%) [7]: 54% | Population Hoechst High Intensity Objects (%) [7]: 12% | Population Membrane Permeable-Phenotype (%) [7]: 34% | Population Mitochondria Different-Phenotype (%) [7]: 9% | Population Mitotic Cells (%) [7]: 56% | Population Normal (%) [7]: 87% | Population Pyknosed Nuclei (%) [7]: 16% | Population Tubulin-Different-Phenotype (%) [7]: 55% | Total Cell Count [7]: 108 | Population Apoptotic (%) [8]: 92% | Population Fragmented Nuclei (%) [8]: 28% | Population Healthy Nuclei (%) [8]: 49% | Population Hoechst High Intensity Objects (%) [8]: 7% | Population Membrane Permeable-Phenotype (%) [8]: 19% | Population Mitochondria Different-Phenotype (%) [8]: 45% | Population Mitotic Cells (%) [8]: 7% | Population Normal (%) [8]: 92% | Population Pyknosed Nuclei (%) [8]: 22% | Population Tubulin-Different-Phenotype (%) [8]: 51% | Total Cell Count [8]: 68 | Population Apoptotic (%) [9]: 53% | Population Fragmented Nuclei (%) [9]: 35% | Population Healthy Nuclei (%) [9]: 46% | Population Hoechst High Intensity Objects (%) [9]: 22% | Population Membrane Permeable-Phenotype (%) [9]: 36% | Population Mitochondria Different-Phenotype (%) [9]: 18% | Population Mitotic Cells (%) [9]: 46% | Population Normal (%) [9]: 77% | Population Pyknosed Nuclei (%) [9]: 18% | Population Tubulin-Different-Phenotype (%) [9]: 66% | Total Cell Count [9]: 92 | Population Apoptotic (%) [10]: 0% | Population Fragmented Nuclei (%) [10]: 19% | Population Healthy Nuclei (%) [10]: 79% | Population Hoechst High Intensity Objects (%) [10]: 7% | Population Membrane Permeable-Phenotype (%) [10]: 14% | Population Mitochondria Different-Phenotype (%) [10]: 3% | Population Mitotic Cells (%) [10]: 100% | Population Normal (%) [10]: 92% | Population Pyknosed Nuclei (%) [10]: 0% | Population Tubulin-Different-Phenotype (%) [10]: 54% | Total Cell Count [10]: 127 | Population Apoptotic (%) [11]: 66% | Population Fragmented Nuclei (%) [11]: 44% | Population Healthy Nuclei (%) [11]: 42% | Population Hoechst High Intensity Objects (%) [11]: 12% | Population Membrane Permeable-Phenotype (%) [11]: 22% | Population Mitochondria Different-Phenotype (%) [11]: 12% | Population Mitotic Cells (%) [11]: 33% | Population Normal (%) [11]: 87% | Population Pyknosed Nuclei (%) [11]: 12% | Population Tubulin-Different-Phenotype (%) [11]: 57% | Total Cell Count [11]: 107 | Population Apoptotic (%) [12]: 100% | Population Fragmented Nuclei (%) [12]: 37% | Population Healthy Nuclei (%) [12]: 61% | Population Hoechst High Intensity Objects (%) [12]: 8% | Population Membrane Permeable-Phenotype (%) [12]: 29% | Population Mitochondria Different-Phenotype (%) [12]: 11% | Population Mitotic Cells (%) [12]: 0% | Population Normal (%) [12]: 91% | Population Pyknosed Nuclei (%) [12]: 1% | Population Tubulin-Different-Phenotype (%) [12]: 61% | Total Cell Count [12]: 96
